Activity calls are given as the source filed them.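 How the source made its calls, unless noted: active means viability loss from added drug above about 55%, and viability with drug at most 40%, in both replicates (limit read from the data, passing the limit was not always enough); inconclusive means both conditions met in only one replicate; inactive means neither replicate meets both conditions.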
Key:
[1] = SK-BR-3 cell growth inhibitors, pilot screen, 24 h, human (AID 572;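 active means viability at or below 10% of carrier control in both of two separate runs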;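 further: compound exposure lasted between 18 and 24 h rather than exactly 24 h; 100% = carrier-treated control wells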); conditions: SK-BR-3 viability, CellTiter-Glo luminescence, at 10 µM, stronger effect = lower value
[2] = HUVEC growth inhibition – cell-based, human, primary screen (AID 575;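 active means viability at or below 30% in both replicate assays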;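 further: 100% = median of untreated cell wells with 0.1% DMSO on each plate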); conditions: HUVEC proliferation, CellTiter-Glo luminescence, 72 h; at 10 µM; stronger effect = lower value
Summary of the method: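 Test system: primary human umbilical vein endothelial cells. Quantity: 1250 cells/well. Compound: single 10 µM dose, 0.1% DMSO, from 5x medium stock. Timing: 72 h treatment at 37 °C. Detection: ATP-based CellTiter-Glo luminescent read. Benchmarks: vehicle and MePR control wells. Format: 384-well plates coated with collagen.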

[3] = growth inhibitors of H69AR lung tumor, primary screen, human, duplicate replicates (AID 580;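 active means viability at or under a set limit in both replicates, limit being median viability minus 3 SD, cut at about 48% in these data, passing the limit was not always enough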;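 further: 100% = mean luminescence of untreated wells and 0% = no signal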); conditions: H69AR lung tumor cells viability, ATP luminescence, 72 h; at 10 µM; stronger effect = lower value
[4] = reversal of MRP1-mediated doxorubicin resistance, pilot screen, H69AR cells, doxorubicin co-treatment (AID 601); conditions: CellTiter-Glo, 72 h, at 10 µM; for differential viability (reversal): stronger effect = higher value
[5] = 384-well plate pilot, post-Golgi transport modulator project, inhibition of yeast transport mutant growth (AID 636; in the data active means inhibition above about 31%); conditions: absorbance 615 nm, about 18 h, stronger effect = higher value
[6] = growth suppression of yeast trafficking mutant, preliminary HTS, modulators of trafficking downstream of Golgi apparatus project, 1536-format plate, OD 615 nm (AID 637; in the data active means inhibition above about 30%); conditions: yeast transport mutant growth, absorbance 615 nm, 18 h; stronger effect = higher value
[7] = H69AR cells + 2 uM doxorubicin, measured here: viability with 2 uM doxorubicin, stronger effect = lower value
[8] = H69AR cells, compound alone cytotoxicity

SMILES | viability [1] | viability [2] | viability [3] | differential viability (reversal) ([4]; H69AR cells + 2 uM doxorubicin) | viability [4, 7] [%] | viability [4, 8] [%] | inhibition [5] | inhibition [6]
CN/C=C1\C(=O)C(C)(C)Oc2ccc3ccc(=O)oc3c21 | 112% (inactive) | 91.5% (inactive) | 87.9% (inactive) | 0.24% (inactive) | 87.7 | 87.9 | -6.53% (inactive) | 0.18% (inactive)
O=C(c1cnc2sccn2c1=O)N1CCc2ccccc2C1 | 95% (inactive) | 95.7% (inactive) | 104% (inactive) | 7.95% (inactive) | 96.2 | 104 | -2.8% (inactive) | -4.36% (inactive)
O=C(COc1ccccc1Cl)NCCCN1CCOCC1 | 98% (inactive) | 86.9% (inactive) | 91.3% (inactive) | -0.6% (inactive) | 91.9 | 91.3 | 3.15% (inactive) | -2.74% (inactive)
COc1cccc(NC(=O)N2CCC(N3CCCCC3)CC2)c1 | 92% (inactive) | 88.2% (inactive) | 94.5% (inactive) | -2.56% (inactive) | 97.1 | 94.5 | -4.29% (inactive) | -0.49% (inactive)
O=C1c2ccccc2NC(c2cccc(F)c2)N1Cc1ccco1 (centres undefined) | 53% (inactive) | 103% (inactive) | 92% (inactive) | 4.72% (inactive) | 87.3 | 92 | -6.85% (inactive) | -1.64% (inactive)
Cc1cc(C(=O)NCc2cccnc2)no1 | 77% (inactive) | 108% (inactive) | 99.2% (inactive) | 6.27% (inactive) | 93 | 99.2 | -4.52% (inactive) | 1.61% (inactive)
COc1cc(S(=O)(=O)NC2CCCCC2C)ccc1Cl (centres undefined) | 83% (inactive) | 98.3% (inactive) | 92.4% (inactive) | -3.38% (inactive) | 95.8 | 92.4 | -7.81% (inactive) | 1.45% (inactive)
CCc1nnc(NC(=O)CSc2nnc3ncccn23)s1 | 91% (inactive) | 108% (inactive) | 95.5% (inactive) | -3.16% (inactive) | 98.7 | 95.5 | -5.07% (inactive) | 3.27% (inactive)
COc1ccc(Nc2nc(-c3sc(N)nc3C)cs2)cc1 | 93% (inactive) | 92.9% (inactive) | 80.2% (inactive) | -5.13% (inactive) | 85.3 | 80.2 | -8.24% (inactive) | 0.73% (inactive)
CCOc1ccc(-c2nc(N)ncc2-c2ccccc2)c(O)c1 | 136% (inactive) | 95.3% (inactive) | 65.3% (inactive) | -14.3% (inactive) | 79.6 | 65.3 | -5.95% (inactive) | -8.1% (inactive)
Cc1cc(C)n2nc[n+](C)c2n1 | 88% (inactive) | 106% (inactive) | 96.4% (inactive) | 11.4% (inactive) | 84.9 | 96.4 | 2.86% (inactive) | 0.98% (inactive)
Cc1ccc(NC(=O)CSc2nnc(-c3ccc(S(=O)(=O)N4CCOCC4)cc3)n2C)cc1 | 102% (inactive) | 104% (inactive) | 98.4% (inactive) | 3.83% (inactive) | 94.6 | 98.4 | -3.33% (inactive) | -1.64% (inactive)
CCCn1c(=NC(C)=O)c(C#N)cc2c(=O)n3cccc(C)c3nc21 | 89% (inactive) | 108% (inactive) | 87.3% (inactive) | -3.01% (inactive) | 90.3 | 87.3 | 0.81% (inactive) | -3.45% (inactive)
Cc1cc(C)nc(-n2nc(C)cc2NC(=O)c2ccc(Br)o2)n1 | 108% (inactive) | 87.4% (inactive) | 71.9% (inactive) | -11.4% (inactive) | 83.3 | 71.9 | -3.73% (inactive) | 5.27% (inactive)
O=C(CSc1nnc(-c2ccco2)n1CC1CCCO1)N1CCCCC1 (centres undefined) | 94% (inactive) | 106% (inactive) | 97.6% (inactive) | 4.84% (inactive) | 92.7 | 97.6 | -3.6% (inactive) | 0.36% (inactive)
O=S(=O)(NCc1ccc(Cl)cc1)c1cnc[nH]1 | 103% (inactive) | 98.1% (inactive) | 106% (inactive) | 23.5% (inactive) | 82.7 | 106 | -6.36% (inactive) | -4.59% (inactive)
Cc1c(NC(=O)c2nn(C)c(=O)c3ccccc23)c(=O)n(-c2ccccc2)n1C | 94% (inactive) | 108% (inactive) | 97.9% (inactive) | 8.84% (inactive) | 89.1 | 97.9 | -1.92% (inactive) | -8.06% (inactive)
CC(C)Cc1ccc(C(C)C(=O)O)cc1 (centres undefined) | 99% (inactive) | 84.3% (inactive) | 97.8% (inactive) | 5.44% (inactive) | 92.3 | 97.8 | -1.95% (inactive) | 7.17% (inactive)
